ChEMBL document CHEMBL5303300, “EUbOPEN Chemogenomics Library - Multiplex” (2023)
Values joined by “and” are separate entries in the source; they are usually repeats but may differ in a detail not shown here. Identical values can stand only once.

System: U2OS
Test: Multiplex assay against U2OS
Assay type: toxicity, cell-based
Details: human, number of replicates 2
Procedure, shortened: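 On a CQ1 microscope at 37°C and 5% CO2, live cells were imaged after compound addition. They had been stained at seeding with Hoechst33342, BioTracker Green Microtubule Cytoskeleton Dye, MitoTracker Red and Annexin V Alexa Fluor 680. CellPathfinder machine-learning gating assigned cells to Hoechst high-intensity objects or normal cells, normal cells to healthy, pyknosed or fragmented nuclei, and pyknosed cells to mitotic or apoptotic. Tubulin, mitochondrial-mass and membrane-permeability phenotypes are per cents of healthy-nucleus cells.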

[1] = 12 h, 1 µM, compound concentration 1 uM
[2] = 12 h, 10 µM, compound concentration 10 uM
[3] = 24 h, 1 µM, compound concentration 1 uM
[4] = 24 h, 10 µM, compound concentration 10 uM
[5] = 48 h, 1 µM, compound concentration 1 uM
[6] = 48 h, 10 µM, compound concentration 10 uM

Cn1cc(-n2cnc3c(NCc4nc5cc(Cl)c(Cl)cc5[nH]4)nc(N4CCOCC4)nc32)cn1
Population Apoptotic (%) [1]: 41% and 88%
Population Healthy Nuclei (%) [1]: 36% and 71%
Population Hoechst High Intensity Objects (%) [1]: 0%
Population Membrane Permeable-Phenotype (%) [1]: 5% and 7%
Population Mitochondria Different-Phenotype (%) [1]: 0% and 8%
Population Normal (%) [1]: 100%
Population Pyknosed Nuclei (%) [1]: 36% and 24%
Population Tubulin-Different-Phenotype (%) [1]: 58% and 50%
Population Apoptotic (%) [2]: 62% and 75%
Population Hoechst High Intensity Objects (%) [2]: 0%
Population Membrane Permeable-Phenotype (%) [2]: 33% and 23%
Population Mitochondria Different-Phenotype (%) [2]: 16% and 37%
Population Mitotic Cells (%) [2]: 37% and 24%
Population Normal (%) [2]: 100%
Population Pyknosed Nuclei (%) [2]: 39% and 28%
Population Tubulin-Different-Phenotype (%) [2]: 66% and 73%
Population Apoptotic (%) [3]: 96% and 80%
Population Fragmented Nuclei (%) [3]: 9% and 21%
Population Healthy Nuclei (%) [3]: 11% and 13%
Population Hoechst High Intensity Objects (%) [3]: 1% and 7%
Population Membrane Permeable-Phenotype (%) [3]: 18% and 0%
Population Normal (%) [3]: 98% and 92%
Population Pyknosed Nuclei (%) [3]: 79% and 65%
Population Tubulin-Different-Phenotype (%) [3]: 50% and 80%
Population Apoptotic (%) [4]: 94% and 95%
Population Hoechst High Intensity Objects (%) [4]: 1% and 0%
Population Mitotic Cells (%) [4]: 5% and 4%
Population Normal (%) [4]: 98% and 100%
Population Pyknosed Nuclei (%) [4]: 64% and 61%
Population Tubulin-Different-Phenotype (%) [4]: 89% and 33%
Population Apoptotic (%) [5]: 100% and 86%
Population Fragmented Nuclei (%) [5]: 10% and 16%
Population Healthy Nuclei (%) [5]: 4% and 0%
Population Hoechst High Intensity Objects (%) [5]: 2% and 7%
Population Mitotic Cells (%) [5]: 0% and 13%
Population Normal (%) [5]: 97% and 92%
Population Pyknosed Nuclei (%) [5]: 85% and 83%
Population Apoptotic (%) [6]: 94% and 92%
Population Healthy Nuclei (%) [6]: 10% and 5%
Population Hoechst High Intensity Objects (%) [6]: 0% and 1%
Population Membrane Permeable-Phenotype (%) [6]: 100% and 57%
Population Mitochondria Different-Phenotype (%) [6]: 100% and 57%
Population Mitotic Cells (%) [6]: 5% and 7%
Population Normal (%) [6]: 100% and 98%
Population Pyknosed Nuclei (%) [6]: 44% and 85%
Population Tubulin-Different-Phenotype (%) [6]: 100% and 85%

Br.Cc1cccc(C2CN(C)CCc3c2cc(O)c(O)c3Cl)c1 (centres undefined)
Population Apoptotic (%) [1]: 80% and 65%
Population Healthy Nuclei (%) [1]: 61% and 87%
Population Hoechst High Intensity Objects (%) [1]: 0%
Population Membrane Permeable-Phenotype (%) [1]: 0%
Population Mitochondria Different-Phenotype (%) [1]: 0%
Population Mitotic Cells (%) [1]: 20% and 35%
Population Normal (%) [1]: 100%
Population Pyknosed Nuclei (%) [1]: 10% and 7%
Population Tubulin-Different-Phenotype (%) [1]: 51% and 83%
Population Fragmented Nuclei (%) [2]: 4% and 14%
Population Healthy Nuclei (%) [2]: 88% and 80%
Population Hoechst High Intensity Objects (%) [2]: 0%
Population Membrane Permeable-Phenotype (%) [2]: 1% and 0%
Population Mitochondria Different-Phenotype (%) [2]: 1% and 0%
Population Mitotic Cells (%) [2]: 41% and 100%
Population Normal (%) [2]: 100%
Population Pyknosed Nuclei (%) [2]: 7% and 4%
Population Tubulin-Different-Phenotype (%) [2]: 88% and 35%
Population Apoptotic (%) [3]: 56% and 50%
Population Healthy Nuclei (%) [3]: 91% and 73%
Population Hoechst High Intensity Objects (%) [3]: 0%
Population Membrane Permeable-Phenotype (%) [3]: 0% and 3%
Population Mitochondria Different-Phenotype (%) [3]: 0%
Population Mitotic Cells (%) [3]: 43% and 50%
Population Normal (%) [3]: 100%
Population Pyknosed Nuclei (%) [3]: 6% and 13%
Population Tubulin-Different-Phenotype (%) [3]: 85% and 48%
Population Apoptotic (%) [4]: 58% and 50%
Population Healthy Nuclei (%) [4]: 89% and 62%
Population Hoechst High Intensity Objects (%) [4]: 0%
Population Membrane Permeable-Phenotype (%) [4]: 0% and 10%
Population Mitochondria Different-Phenotype (%) [4]: 1% and 0%
Population Mitotic Cells (%) [4]: 41% and 50%
Population Normal (%) [4]: 100%
Population Pyknosed Nuclei (%) [4]: 8% and 12%
Population Tubulin-Different-Phenotype (%) [4]: 83% and 40%
Population Apoptotic (%) [5]: 42% and 46%
Population Healthy Nuclei (%) [5]: 72% and 90%
Population Hoechst High Intensity Objects (%) [5]: 0%
Population Membrane Permeable-Phenotype (%) [5]: 2% and 0%
Population Mitochondria Different-Phenotype (%) [5]: 0%
Population Mitotic Cells (%) [5]: 57% and 53%
Population Normal (%) [5]: 100%
Population Pyknosed Nuclei (%) [5]: 11% and 5%
Population Tubulin-Different-Phenotype (%) [5]: 60% and 91%
Population Apoptotic (%) [6]: 50% and 67%
Population Healthy Nuclei (%) [6]: 73% and 91%
Population Hoechst High Intensity Objects (%) [6]: 0%
Population Membrane Permeable-Phenotype (%) [6]: 4% and 0%
Population Mitochondria Different-Phenotype (%) [6]: 4% and 0%
Population Mitotic Cells (%) [6]: 50% and 32%
Population Normal (%) [6]: 100%
Population Pyknosed Nuclei (%) [6]: 13% and 6%
Population Tubulin-Different-Phenotype (%) [6]: 63% and 88%

CS(=O)(=O)c1ccc(C(=O)Nc2cccc(COc3ccc(Br)cc3CN3CC[C@@H](O)C3)c2)c(Cl)c1.O=CO
Population Apoptotic (%) [1]: 60% and 71%
Population Healthy Nuclei (%) [1]: 80%
Population Hoechst High Intensity Objects (%) [1]: 0%
Population Mitotic Cells (%) [1]: 40% and 28%
Population Normal (%) [1]: 100%
Population Pyknosed Nuclei (%) [1]: 9%
Population Apoptotic (%) [2]: 55% and 54%
Population Healthy Nuclei (%) [2]: 65% and 80%
Population Hoechst High Intensity Objects (%) [2]: 0%
Population Mitotic Cells (%) [2]: 44% and 45%
Population Normal (%) [2]: 100%
Population Pyknosed Nuclei (%) [2]: 20% and 15%
Population Apoptotic (%) [3]: 54% and 59%
Population Healthy Nuclei (%) [3]: 59% and 86%
Population Hoechst High Intensity Objects (%) [3]: 0%
Population Mitotic Cells (%) [3]: 45% and 40%
Population Normal (%) [3]: 100%
Population Apoptotic (%) [4]: 60% and 72%
Population Healthy Nuclei (%) [4]: 59% and 65%
Population Hoechst High Intensity Objects (%) [4]: 0%
Population Mitotic Cells (%) [4]: 40% and 27%
Population Normal (%) [4]: 100%
Population Pyknosed Nuclei (%) [4]: 31%
Population Apoptotic (%) [5]: 60% and 87%
Population Healthy Nuclei (%) [5]: 64% and 82%
Population Hoechst High Intensity Objects (%) [5]: 0%
Population Normal (%) [5]: 100%
Population Pyknosed Nuclei (%) [5]: 15%
Population Apoptotic (%) [6]: 76% and 88%
Population Healthy Nuclei (%) [6]: 47% and 57%
Population Hoechst High Intensity Objects (%) [6]: 0% and 1%
Population Mitotic Cells (%) [6]: 23% and 11%
Population Normal (%) [6]: 100%
Population Pyknosed Nuclei (%) [6]: 33%

CS(=O)(=O)c1ccc(NC(=O)c2cccc(COc3ccc(Br)cc3CNCCO)c2)c(Cl)c1.O=CO
Population Apoptotic (%) [1]: 80% and 76%
Population Fragmented Nuclei (%) [1]: 11%
Population Healthy Nuclei (%) [1]: 76% and 84%
Population Hoechst High Intensity Objects (%) [1]: 0%
Population Mitotic Cells (%) [1]: 20% and 24%
Population Apoptotic (%) [2]: 85% and 71%
Population Healthy Nuclei (%) [2]: 50% and 72%
Population Hoechst High Intensity Objects (%) [2]: 0%
Population Apoptotic (%) [3]: 50% and 79%
Population Fragmented Nuclei (%) [3]: 7% and 3%
Population Healthy Nuclei (%) [3]: 69% and 78%
Population Hoechst High Intensity Objects (%) [3]: 0%
Population Mitotic Cells (%) [3]: 50% and 20%
Population Apoptotic (%) [4]: 77%
Population Healthy Nuclei (%) [4]: 33% and 65%
Population Hoechst High Intensity Objects (%) [4]: 0%
Population Mitotic Cells (%) [4]: 46% and 22%
Population Apoptotic (%) [5]: 83% and 87%
Population Fragmented Nuclei (%) [5]: 7%
Population Healthy Nuclei (%) [5]: 67% and 79%
Population Hoechst High Intensity Objects (%) [5]: 0%
Population Apoptotic (%) [6]: 100% and 94%
Population Healthy Nuclei (%) [6]: 23% and 57%
Population Hoechst High Intensity Objects (%) [6]: 0%
Population Mitotic Cells (%) [6]: 0% and 5%
